Hits are enriched below; roughly 1.4% of the tested compounds scored in any of these assays.
FXIIa inh: human FXIIa protease inhibitors, primary screen, biochemical, 1536-well; Coagulation factor XII (Homo sapiens), P00748; purified FXIIa, Boc-QGR-AMC fluorogenic substrate, 2 h; inhibition, % at 5 µM; 220,000 compounds, 0.3% hits; in the data active means inhibition above about 40%;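 further: 0% = enzyme with no compound and 100% = blank without enzyme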
hK5 inh: human KLK5 protease inhibitors, primary screen, biochemical, 1536-well. recombinant hK5, fluorogenic AMC substrate cleavage. AID 873, 2007. Kallikrein-5 (Homo sapiens), Q9Y337. 210,000 compounds, 0.59% hits. inhibition, % at 5 µM;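 active means inhibition of 40% or more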;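 further: 0% = enzyme controls without compound and 100% = no-enzyme blanks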
Calpain2 inh: inhibitors of pig calpain II, primary screen, biochemical, fluorogenic peptide substrate, 1536-well. purified calpain II, 30 min. inhibition, % at 16 µM. 220,000 compounds, 0.37% hits. AID 1236, 2008;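 active means inhibition above about 50%, limit read from the data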
FXIa inh 1536: human FXIa protease inhibitors, primary screen, biochemical, 1536-well; Coagulation factor XI (Homo sapiens), P03951; purified FXIa, Boc-Glu-Ala-Arg-AMC fluorogenic substrate; inhibition, % at 5 µM; 220,000 compounds, 0.14% hits;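 active means inhibition of at least 40%; inactive means inhibition below 40%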;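 further: fluorescence of freed AMC excited at 355 nm; 0% = enzyme without compound and 100% = no enzyme blank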
Target sequence (P03951 19-387 limits assumed): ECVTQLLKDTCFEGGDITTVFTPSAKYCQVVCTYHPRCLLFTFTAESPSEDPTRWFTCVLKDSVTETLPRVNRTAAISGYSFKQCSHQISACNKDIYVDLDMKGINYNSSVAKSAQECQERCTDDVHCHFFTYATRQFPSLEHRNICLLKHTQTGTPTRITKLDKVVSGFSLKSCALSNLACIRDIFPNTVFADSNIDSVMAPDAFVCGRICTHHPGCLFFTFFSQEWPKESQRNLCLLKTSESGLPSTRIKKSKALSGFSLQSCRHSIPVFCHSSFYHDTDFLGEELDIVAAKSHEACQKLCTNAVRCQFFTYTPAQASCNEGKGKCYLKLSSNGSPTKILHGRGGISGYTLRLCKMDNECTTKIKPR
Target sequence (P03951 388-625 limits assumed): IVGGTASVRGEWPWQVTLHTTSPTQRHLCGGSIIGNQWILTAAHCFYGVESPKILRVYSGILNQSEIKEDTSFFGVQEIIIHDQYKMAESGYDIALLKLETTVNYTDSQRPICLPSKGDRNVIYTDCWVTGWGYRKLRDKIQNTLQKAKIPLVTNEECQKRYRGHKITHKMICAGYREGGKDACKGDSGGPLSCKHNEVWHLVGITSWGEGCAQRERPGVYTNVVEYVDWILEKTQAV
Thrombin inh: human alpha-thrombin inhibitors, primary screen, counter-screen for coagulation protease inhibitor project, biochemical, 1536-well, fluorogenic AMC substrate; Prothrombin (Homo sapiens), P00734; Boc-VPR-AMC fluorogenic substrate cleavage; inhibition, % at 5 µM; 220,000 compounds, 0.26% hits;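 active means inhibition at or above 40%; inactive means inhibition below 40%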;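 further: 0% = enzyme with no compound and 100% = wells without enzyme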
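Test system: human alpha-thrombin protein / Dosing: one concentration per compound, 5 µM, with 0.2% DMSO / Medium: pH 7.5 Tris-saline with Tween 20 / Benchmarks: no-compound enzyme wells and no-enzyme blanks / Read-out basis: percent inhibition of thrombin substrate cleavage / Timing: reaction at room temperature / Measured by: fluorescence, ex 355 nm, em 460 nm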
Starred values were filed as active, the others as inactive; i = inactive; . = no result given.

SMILES	FXIIa inh	hK5 inh	Calpain2 inh	FXIa inh 1536	Thrombin inh
Clc1ccc(-c2ccc(SCc3ccccn3)nn2)cc1	22.2	43.2*	4.3	12.1	15.6
O=C(N/N=C1\CCCc2ccccc21)c1cccc([N+](=O)[O-])c1	11.9	-17.7	0.6	0.1	0.7
Cc1c(C(=O)NCc2ccccc2)oc2ccc(S(=O)(=O)N3CCCC3)cc12	7.7	-10.2	-25.1	5.6	-2.0
O=[N+]([O-])c1cc(Cl)ccc1-c1nc(-c2ccccc2)no1	40.0	75.1*	17.4	12.2	33.6
O=c1c2ccccc2nc(SCc2cn3ccsc3n2)n1-c1ccccc1F	13.6	-17.0	51.6*	0.1	2.5
NC1=NC(c2cn[nH]c2-c2cccc(F)c2)n2c(nc3ccccc32)N1 (centres undefined)	-7.6	-21.6	-11.1	-6.2	1.0
Fc1ccc(Oc2cnc3ccccc3n2)cc1	10.0	2.7	-11.1	-1.5	95.3*
CC1CCCCN1C(=O)C1CCCCN1S(=O)(=O)c1cccc([N+](=O)[O-])c1 (centres undefined)	-1.6	-4.4	-2.7	-7.3	-5.3
COC(=O)c1cccc(NC(=O)C(C)(C)C)c1	4.0	0.0	7.9	9.5	-2.9
COc1ccc(C(=O)CSc2nc3ncccc3[nH]2)cc1OC	102.4*	18.8	18.1	22.6	8.2
O=C(C1Cc2ccccc2CN1C(=O)c1ccccc1)N1CCN(c2ccccc2)CC1 (centres undefined)	10.5	-0.2	-24.1	-1.0	2.2
COC(=O)c1cccc(NC(=O)CSc2ncn[nH]2)c1	54.3*	-2.2	7.3	44.3*	1.9
Cc1ccc(Cn2cc(/C=N/NC(=O)Cc3nnc(NC(=O)c4ccc(C)cc4)s3)c3ccccc32)cc1	40.1*	9.8	44.2	27.6	31.4
CCOC(=O)CC(=O)NC1(Cc2ccc(O)cc2)CCCCC1	1.1	-5.1	-25.9	-7.7	6.0
COc1ccc(C2=Nn3c(nnc3-c3ccco3)SC2)cc1	-4.8	-17.5	50.8*	-0.2	-11.1
Cc1ccc(OCCOc2ccc(Cl)cc2Cl)c([N+](=O)[O-])n1	21.3	1.9	10.3	7.0	5.4
CCc1nc2oc3cc(OC)ccc3c(=O)c2c(=O)n1Cc1ccccc1	26.8	47.6*	-1.8	7.0	25.2
Cc1ccc(/C=N\Nc2nc3ccc(Cl)cc3[nH]2)o1	51.7*	-79.0	13.6	19.7	4.1
CN1C(=O)/C(=N\OC(=O)c2ccccc2Cl)c2ccccc21	20.7	3.0	-12.7	4.9	3.9
O=C(NCc1nnc(SCC(=O)N2CCCC2)o1)c1c(F)cccc1Cl	7.9	-6.3	-31.9	-1.4	-1.8
Cc1[nH]c2ccccc2c1CCN(Cc1cccnc1)C(=S)Nc1cccc(F)c1	10.8	-1.6	60.7*	-1.4	-4.7
CC(=O)O/N=C1\C(=O)N(Cc2ccc(C)cc2)c2ccccc21	10.4	-6.5	57.9*	0.3	12.2
O=C(COc1ccc(C(=O)c2ccccc2)cc1)NCC(=O)Nc1ccccc1Br	15.1	-3.2	41.1	1.2	1.5
CC(=O)Nc1cc2c(cc1C(=O)c1ccccc1)OCCO2	8.7	49.2*	12.7	3.7	34.5
O=C(CSc1nc(-c2ccc(F)cc2)nc2c1Cc1ccccc1O2)Nc1ccc(C(=O)O)cc1	9.1	-3.6	79.2*	1.0	-0.7
SMILES	FXIIa inh	hK5 inh	Calpain2 inh	FXIa inh 1536	Thrombin inh
Clc1cccc(-c2nc(NCCCN3CCOCC3)c3ccccc3n2)c1	7.2	.	-6.0	-0.1	-7.4
COc1ccc(S(=O)(=O)N2CCCC2C(=O)Nn2cnnc2)cc1 (centres undefined)	43.3*	-4.7	23.9	21.5	-3.6
CN(C)C(CNC(C(=O)Nc1ccc([N+](=O)[O-])cc1Br)c1ccccc1)c1ccccc1 (centres undefined)	0.4	-4.6	53.0*	-5.7	-9.3
Cc1ccc(C)c(OCCCC(=O)Nc2nccs2)c1	15.2	-14.8	69.1*	4.7	-2.2
CC(C)(C)SCCNS(=O)(=O)c1ccccc1	49.8*	43.2*	11.7	12.6	21.5
CCOC(=O)CN(c1cc([N+](=O)[O-])ccc1OC)S(C)(=O)=O	7.0	-31.8	-14.9	-1.0	5.8
O=C1NCC(COCc2ccco2)O1 (centres undefined)	17.1	31.8	5.4	8.2	103.4*
O=C(c1ccc(Cl)cc1)N1CCc2c([nH]c3ccccc23)C1C(F)(F)F (centres undefined)	0.7	2.9	20.1	-6.8	-11.5
CC(C)OCCCN1C=C2C(=O)C(C)(OC(=O)CCc3ccccc3)C(=O)C=C2C=C1c1ccc(C#N)cc1 (centres undefined)	9.7	2.3	-35.0	2.6	-4.0
Cc1cccc(Cn2c(=O)n(Cc3ccco3)c(=O)c3ccccc32)c1	6.0	4.0	54.7*	-1.8	-2.0
O=C(Nc1ccc(N2CCCC2)c(Cl)c1)c1ccc([N+](=O)[O-])cc1	7.2	-20.4	13.1	5.3	-9.9
Cc1ccnc(N/C=C(\C#N)c2nc(-c3cccc(Br)c3)cs2)c1	-5.6	1.8	-53.9	-5.4	-7.3
Cn1cc([N+](=O)[O-])c(C(=O)Nc2cc(Oc3cccnc3)cc([N+](=O)[O-])c2)n1	-6.1	-19.6	59.2*	-2.4	-6.4
O=C(CCc1ccccc1)n1nc(-c2ccccc2)nc1NCc1ccco1	2.2	-6.8	18.4	6.7	14.4
O=[N+]([O-])c1cc(C(F)(F)F)ccc1NCCCCNS(=O)(=O)c1ccc(Cl)cc1	8.8	-9.8	21.4	5.3	-10.3
CC(CNC(=S)Nc1cc(F)cc(F)c1)CSc1ccc(Cl)cc1 (centres undefined)	9.6	-12.8	48.0	-1.3	-2.3
COc1ccc(Cn2cnc3c(NS(C)(=O)=O)c(C)c(C)cc32)cc1	11.2	1.0	-33.3	-1.9	-3.3
O=C(NC1CCCc2ccccc21)C1CCN(S(=O)(=O)c2ccccc2F)CC1 (centres undefined)	87.8*	28.2	21.6	5.8	29.2
COc1ccc(N(CC(=O)Nc2ccccc2SC)S(C)(=O)=O)cc1OC	44.5*	-14.9	24.0	11.6	0.2
NS(=O)(=O)c1ccc(NC(=O)COC(=O)COc2ccc3ccccc3c2)cc1	25.9	30.3	19.3	36.5	28.9
Cc1ccc(/C=N/NC(=O)c2ccoc2C)s1	6.1	-7.7	15.5	-5.8	-5.9
COC(Cn1c(C)c(C(C)=O)c(C(C)=O)c1C)OC	48.2*	1.4	22.1	24.4	1.8
C=CCN1CC2(c3ccccc3)CN(CC=C)CC(c3ccccc3)(C1)C2=O	11.7	24.2	-8.6	2.7	0.6
Cc1cc(=O)[nH]c2c1c(C)nn2C1CCCC1	-0.9	53.8*	16.2	-0.9	2.8

High-throughput results (PubChem)
